Sampled rows, rich in hits. Any-hit rate of the full collection: about 2.3%.
TAAR1 antag: human TAAR1 antagonism. actives 1.5% (n = 360,000). AID 624466. Q96RJ0. inhibition, % at 3 µM. CHO RD-HGA16 TAAR1, Fluo-8 calcium fluorescence, antagonist;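 active means inhibition above a per-plate cutoff, the mean inhibition of test compounds on that plate plus 3 SD, cut at about 49% in these data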;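 further: 0% = DMSO plus EC80 beta-PEA response and 100% = DMSO alone without agonist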
Target sequence (Q96RJ0 whole entry, looked up): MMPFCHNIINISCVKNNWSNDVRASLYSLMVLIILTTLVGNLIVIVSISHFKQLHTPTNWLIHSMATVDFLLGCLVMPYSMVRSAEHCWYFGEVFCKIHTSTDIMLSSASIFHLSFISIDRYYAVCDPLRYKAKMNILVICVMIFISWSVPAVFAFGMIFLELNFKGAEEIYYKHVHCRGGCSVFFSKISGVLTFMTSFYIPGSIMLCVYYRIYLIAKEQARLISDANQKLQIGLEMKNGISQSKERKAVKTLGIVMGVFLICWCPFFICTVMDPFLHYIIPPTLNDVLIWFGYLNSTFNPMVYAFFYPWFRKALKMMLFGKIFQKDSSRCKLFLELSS
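Test system: hTAAR1-expressing CHO RD-HGA16 cells, Gα16-coupled; Probe or stimulus: EC80 β-phenethylamine stimulus; Compound dosing: single nominal final test compound concentration of 3 µM; Timing: 140 s kinetic read after compound, 140 s after agonist; Signal: Fluo-8 calcium-sensitive fluorescence; Measure: % inhibition of agonist calcium response; Controls: DMSO and EC80 PEA controls.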
OXTR potentiator: potentiates the human oxytocin receptor response | P30559 | CHO-OTR cells, Fluo-8 calcium fluorescence, potentiator mode; 0% = oxytocin EC15, 100% = EC100 | activation, % at 3 µM | actives 0.061% (n = 320,000);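 active means activation above that plate's cutoff, the mean activation of tested compounds plus 3 SD, cut at about 6.6% in these data, passing the limit was not always enough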;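 further: 100% uses oxytocin at 75 nM as the full agonist control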
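Dosing: Single dose, 3.0 µM nominal final compound concentration | Material: Human OTR in CHO cells | Technique: Kinetic Fluo-8 calcium fluorescence | Benchmarks: EC15 oxytocin alone as 0%, 75 nM oxytocin as 100% | Probe or stimulus: Oxytocin at about EC15, sub-maximal agonist stimulus | Incubation: Compound 6 min at room temperature before oxytocin, 100 s read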
OXTR ag: human OXTR agonism; P30559; CHO-OTR cells, Fluo-8 calcium fluorescence; normalized: DMSO 0%, oxytocin 100%; activation, % at 3 µM; actives 0.32% (n = 320,000);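 active means activation above the mean of all tested compounds plus 3 SD, cutoff set per screening run, cut at about 20% in these data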;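 further: peak over basal fluorescence ratio from a 100 s FLIPR kinetic read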
TAAR1 agonist: agonists of human TAAR1. actives 0.99% (n = 360,000). Q96RJ0. activation, % at 3 µM. CHO RD-HGA16 TAAR1, Fluo-8 calcium fluorescence; vehicle wells 0%, saturating PEA agonist 100%;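 active means activation above the mean activation of all test compounds in the run plus 3 SD, cut at about 38% in these data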
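Test system: RD-HGA16 (CHO) cells co-expressing Gα16 and hTAAR1; dosing: one-point dosing at 3 µM (nominal); timing: 17-24 h seeding, 75 min 37 °C dye, 30 min RT; signal: kinetic Fluo-8 calcium fluorescence; read-out basis: % activation relative to PEA EC100 response; controls: DMSO and PEA EC100; replicates: n 1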
V1aR counter: V1a receptor agonism, counter-screen for OXTR agonists. CHO-V1R cells, Fluo-8 calcium fluorescence, agonist mode; 0% DMSO, 100% 3 nM vasopressin. P37288. actives 0.25% (n = 320,000). AID 2797. activation, % at 3 µM;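 active means activation above the mean activation of all tested compounds plus 3 SD, per screening run, cut at about 20% in these data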;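 further: signal is peak over basal fluorescence ratio across a 100 second FLIPR read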
Starred values were filed as active, the others as inactive.

For C#C[C@]1(O)CC[C@H]2[C@@H]3CCC4=Cc5oncc5C[C@]4(C)[C@H]3CC[C@@]21C the results were TAAR1 antag 71*, OXTR potentiator -9, OXTR ag 2, TAAR1 agonist 38* and V1aR counter 2.
Screening Oc1ccc2sc(-c3ccccc3O)c(-c3ccc(OCCN4CCCCC4)cc3)c2c1 returned TAAR1 antag 53* and TAAR1 agonist 39*.
For CC(C)Oc1cccc(-c2cc(C(=O)N3CCN(c4ncccn4)CC3)c3ccccc3n2)c1 the results were TAAR1 antag 52*, OXTR potentiator -3, OXTR ag -1, TAAR1 agonist 33 and V1aR counter -1.
For Fc1cccc(CCN2CCNC[C@@H]2CC2CCCCC2)c1 the results were TAAR1 antag 7, OXTR potentiator -4, OXTR ag 6, TAAR1 agonist 39* and V1aR counter 2.
CS(=O)(=O)N1CCC(Oc2cccc(C(=O)NCCCOc3cccnc3)c2)CC1 was read as TAAR1 antag -10, OXTR potentiator -2, OXTR ag 1, TAAR1 agonist 4 and V1aR counter 2.
Screening CC1(C)CC(=O)c2c(nc(SCC(=O)Nc3nsc(-c4ccccc4)n3)c(C#N)c2-c2ccccc2)C1 returned TAAR1 antag 19, OXTR potentiator -27, OXTR ag -1, TAAR1 agonist 3 and V1aR counter 2.
Screening CN1c2ccccc2C(C)(C)C12C=Nc1c(ccc3ccccc13)O2 (stereo not drawn) returned TAAR1 antag 43, OXTR potentiator -7, OXTR ag 1, TAAR1 agonist 40* and V1aR counter 1.
For O=C(NCCc1ccccc1)c1noc2c1CCc1ccccc1-2 the results were TAAR1 antag 67*, OXTR potentiator -5, OXTR ag -1, TAAR1 agonist 31 and V1aR counter 0.
`O=C1NC(Cc2ccc(O)cc2)c2nc3ccc(F)cc3c(=O)n2-c2cc3ccccc3cc21` (stereo not drawn) gave TAAR1 antag 50* and TAAR1 agonist 8.
COc1ccc(S(=O)(=O)Nc2c(O)ccc3ccccc23)cc1OC was read as TAAR1 antag -12, OXTR potentiator -5, OXTR ag 0, TAAR1 agonist 3 and V1aR counter 0.
Screening CC(C)C(c1nnnn1Cc1ccco1)N1CCN(c2nc3ccccc3s2)CC1 (stereo not drawn) returned TAAR1 antag 55*, OXTR potentiator -7, OXTR ag -1, TAAR1 agonist 16 and V1aR counter 0.
`CCC(NC(=O)NNC(N)=S)(C(F)(F)F)C(F)(F)F` gave TAAR1 antag -21, OXTR potentiator -8, OXTR ag 0, TAAR1 agonist 3 and V1aR counter 2.
For O=C1/C(=C\c2ccc(O)cc2)SC(=S)N1/N=C/c1ccc(O)cc1 the results were TAAR1 antag 32, OXTR potentiator -10, OXTR ag 24*, TAAR1 agonist 29 and V1aR counter 22*.
CC(C)(C)[C@@H]1COC(=O)[C@H](Cc2ccc(F)cc2)CC/C=C\C[C@H](CC(=O)N(CCO)Cc2ccccc2)C(=O)N1 was read as TAAR1 antag 56*, OXTR potentiator -5, OXTR ag -1, TAAR1 agonist 36 and V1aR counter 2.
Screening CC(=O)Nc1ccc(NC(=O)c2ccc(S(=O)(=O)N(C)c3ccccc3)cc2)cc1 returned TAAR1 antag 23, OXTR potentiator -7, OXTR ag 2, TAAR1 agonist 5 and V1aR counter 3.
COc1ccc(NC(=O)NN2CCOCC2)cc1OC was read as TAAR1 antag 63*, OXTR potentiator 5, OXTR ag 1, TAAR1 agonist 6 and V1aR counter 1.
For O=C(CCN1C(=O)/C(=C\c2ccccc2)SC1=S)NNC(=O)c1cccnc1 the results were TAAR1 antag 54*, OXTR potentiator -13, OXTR ag 6, TAAR1 agonist 17 and V1aR counter 8.
For Cc1ccc(-c2c(C(=O)N/N=C/c3ccc(C)o3)nnn2-c2nonc2N)cc1 the results were TAAR1 antag 5, OXTR potentiator -10, OXTR ag 3, TAAR1 agonist 43* and V1aR counter 5.
For COc1ccccc1N1CCN(C(=O)CSc2nc(N)cc(=O)[nH]2)CC1 the results were TAAR1 antag -5, OXTR potentiator -4, OXTR ag 0, TAAR1 agonist 1 and V1aR counter 0.
Screening COc1ccc(-c2nc(CN(Cc3cnn(C)c3)C(C)C)c(C)o2)c(OC)c1 returned TAAR1 antag 1, OXTR potentiator -4, OXTR ag -1, TAAR1 agonist 4 and V1aR counter 0.
`O=C(CCC(=O)OCc1ccc(C(=O)Oc2ccccc2)cc1)Nc1cccc2ccccc12` gave TAAR1 antag 49*, OXTR potentiator -7, OXTR ag -1, TAAR1 agonist 8 and V1aR counter 1.
For Cc1ccc(C2OCC3(CO2)COC(c2ccc(C)cc2)OC3)cc1 (stereo not drawn) the results were TAAR1 antag -18, OXTR potentiator -2, OXTR ag 1, TAAR1 agonist 0 and V1aR counter 0.
`COc1ccc2c(n1)Sc1nc3ccccc3nc1N2` gave TAAR1 antag 17, OXTR potentiator -21, OXTR ag 86*, TAAR1 agonist 22 and V1aR counter 56*.
`COc1ccc(-c2ccc3oc(-c4ccc(OC)cc4)c(C#CCO)c3c2)cc1` gave TAAR1 antag 42, OXTR potentiator -8, OXTR ag -1, TAAR1 agonist 7 and V1aR counter 0.
Screening O=C(Cn1nnc(-c2ccccc2)n1)Nc1ccc2c(c1)OCO2 returned TAAR1 antag 21, OXTR potentiator -7, OXTR ag 3, TAAR1 agonist 42* and V1aR counter 2.
`CCc1ccccc1NC(=O)CNC(=O)c1ccc(-n2cncn2)c([N+](=O)[O-])c1` gave TAAR1 antag -12, OXTR potentiator -12, OXTR ag 0, TAAR1 agonist 3 and V1aR counter 0.
`CCOC(=O)C1CCCN(C2CC(=O)N(c3cccc(C(F)(F)F)c3)C2=O)C1` (stereo not drawn) gave TAAR1 antag 44, OXTR potentiator -2, OXTR ag -1, TAAR1 agonist 43* and V1aR counter 0.
For Clc1ccc(C2=CC(c3ccco3)n3ncnc3N2)cc1 (stereo not drawn) the results were TAAR1 antag 24, OXTR potentiator -11, OXTR ag 8, TAAR1 agonist 107* and V1aR counter 12.
`CCOC(=O)c1ccc(-n2cccc2/C=C2\NC(=O)NC2=O)cc1` gave TAAR1 antag 51*, OXTR potentiator -8, OXTR ag 7, TAAR1 agonist 16 and V1aR counter 6.
`COc1ccc(NC(=O)CSc2nnc(-c3ccco3)n2N)cc1Cl` gave TAAR1 antag -23, OXTR potentiator -4, OXTR ag -1, TAAR1 agonist 33 and V1aR counter 1.
Screening N#C/C(=C\c1ccncc1)c1nc2c(s1)CCCC2 returned TAAR1 antag -12, OXTR potentiator -9, OXTR ag 0, TAAR1 agonist -2 and V1aR counter 3.
Screening Cc1ccccc1SCC(=O)OCC(=O)Nc1sccc1C(N)=O returned TAAR1 antag 49*, OXTR potentiator -12, OXTR ag 19, TAAR1 agonist 16 and V1aR counter 10.
OC1CCNC(=S)N1c1ccccc1 (stereo not drawn) was read as TAAR1 antag -30, OXTR potentiator -5, OXTR ag 0, TAAR1 agonist 2 and V1aR counter 0.
